# Published values collected from several papers.
# Protocols differ between the studies behind these lines.
# Action: inhibitor
# BCHE: Cholinesterase (BCHE, Equus caballus, UniProt P81908)
Compound,target,assay,test system,IC50 [µM]
COc1cc(/C=C/C(=O)NC2CCN(Cc3ccccc3)CC2)ccc1OC(=O)N1CCCC1,BCHE,"enzyme activity, Ellman",,3.4
COc1ccc(OC)c(/C=C/C(=O)N2CCCC(NC(=O)OC(C)(C)C)C2)c1 (stereo not shown),BCHE,"enzyme activity, Ellman",,> 50
CN(C)C(=O)Oc1ccc(/C=C/C(=O)NC2CCN(Cc3ccccc3)CC2)cc1,BCHE,"enzyme activity, Ellman",,11.5
CC(C)(C)OC(=O)NC1CCCN(C(=O)/C=C/c2cccc([N+](=O)[O-])c2)C1 (stereo not shown),BCHE,"enzyme activity, Ellman",,> 50
COc1cc(/C=C/C(=O)NC2CCN(Cc3ccccc3)CC2)ccc1OC(=O)N(C)C,BCHE,"enzyme activity, Ellman",,9.6
CC(C)(C)OC(=O)NC1CCCN(C(=O)/C=C/c2ccc(Br)cc2)C1 (stereo not shown),BCHE,"enzyme activity, Ellman",,38.1
O=C(O)C(/C=C/c1c(Cl)cccc1Cl)=N\Nc1nc(-c2ccc(Cl)cc2)cs1,BCHE,enzyme activity,,7.36
CCN(C)C(=O)Oc1ccc(CCC(=O)N(CC)Cc2ccccc2)cc1OC,BCHE,"enzyme activity, Ellman",,12.7
O=C(O)C(/C=C/c1c(Cl)cccc1Cl)=N\Nc1nc(-c2ccc(F)cc2)cs1,BCHE,enzyme activity,,4.04
CC(C)(C)OC(=O)NC1CCCN(C(=O)/C=C/c2cccc(F)c2)C1 (stereo not shown),BCHE,"enzyme activity, Ellman",,15.3
O=C(O)C(/C=C/c1c(Cl)cccc1Cl)=N\Nc1nc(-c2ccc(Br)cc2)cs1,BCHE,enzyme activity,,8.47
O=C(N1CCC2(CC1)C[C@H](CN1CCCCS1(=O)=O)CCO2)C1(c2ccccc2)CCCC1,"DHX58 (Homo sapiens, UniProt Q96C10)",ATPase activity,,> 50
CC(C)(C)OC(=O)NC1CCCN(C(=O)C=Cc2ccccc2)C1 (stereo not shown),BCHE,"enzyme activity, Ellman",,43.7
CCN(CC)C(=O)Oc1ccc(/C=C/C(=O)NC2CCN(Cc3ccccc3)CC2)cc1,BCHE,"enzyme activity, Ellman",,15.2
CC(=O)c1c(C)c2cnc(Nc3ccc(C4CCN(CCS(C)(=O)=O)CC4)cn3)nc2n(C2CCCC2)c1=O,"Cytochrome P450 2B6 (CYP2B6, Homo sapiens, UniProt P20813)",enzyme activity,"human, liver microsomes",> 10
CN1CC[C@@]2(C)c3cc(OC(=O)Nc4ccccc4)ccc3N(C)[C@@H]12,"Aldehyde dehydrogenase, dimeric NADP-preferring (ALDH3A1, Homo sapiens, UniProt P30838)","enzyme activity, fluorescence",,< 10
